Most compounds without a hit are left out; they make up all but 2.6% or so of the library.
SENP1 FRET inh = inhibitors of human SENP1 SUMO protease catalytic domain; recombinant SENP1 catalytic domain, CyPet-SUMO1-YPet FRET cleavage; inhibition, % at 10 µM; hit rate 0.21% among 360,000; Q9P0U3;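 active means inhibition at least 30% at 10 µM, raw YFP signal under a set limit, fluorescence ratio 0.5 to 1.5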;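 further: 0% = enzyme with DMSO and 100% = no enzyme wells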
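Compound: 10 µM single point, 0.5% DMSO; Test system: hSENP1 catalytic domain, recombinant; Timing: 50 min reaction at room temperature; Technique: FRET, CFP and YFP emission; Control set: no-enzyme wells low, DMSO-plus-enzyme wells high control.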
SENP8 block-1 = SENP8 (human) protease inhibition; Q96LD8; recombinant SENP8, Nedd8 substrate fluorescence; inhibition, % at 20 µM; hit rate 0.64% among 360,000; in the data active means inhibition mostly above about 40%, no sharp cut-off; inactive means mostly below about 27%
SENP8 block-2 = SENP8 protease inhibition; purified SENP8, Z-RLRGG-aminoluciferin cleavage, luminescence; AID 2540; inhibition, % at 10 µM; Q96LD8; hit rate 1.2% among 330,000; in the data active means inhibition above about 50%
SENP7 inh = inhibitors of human SENP7 protease; Q9BQF6; recombinant SENP7, Z-RLRGG-aminoluciferin luminescence, 40 min; inhibition, % at 5 µM; hit rate 1.5% among 330,000; AID 434973;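 active means inhibition above about 50% at the single test dose, limit read from the data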;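 further: plate controls were DMSO with enzyme for no effect and no enzyme buffer wells for full effect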
SENP6 inh = inhibitors of human SENP6 protease | Q9GZR1 | hit rate 1.8% among 330,000 | AID 2599 | Recombinant SENP6 catalytic domain, aminoluciferin luminescence | inhibition, % at 10 µM;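 active means inhibition above about 50% at the single tested dose, limit read from the data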;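 further: plate controls were DMSO wells with enzyme for no effect and DMSO wells lacking enzyme for full effect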
Target sequence (Q9GZR1 628-1112 limits assumed): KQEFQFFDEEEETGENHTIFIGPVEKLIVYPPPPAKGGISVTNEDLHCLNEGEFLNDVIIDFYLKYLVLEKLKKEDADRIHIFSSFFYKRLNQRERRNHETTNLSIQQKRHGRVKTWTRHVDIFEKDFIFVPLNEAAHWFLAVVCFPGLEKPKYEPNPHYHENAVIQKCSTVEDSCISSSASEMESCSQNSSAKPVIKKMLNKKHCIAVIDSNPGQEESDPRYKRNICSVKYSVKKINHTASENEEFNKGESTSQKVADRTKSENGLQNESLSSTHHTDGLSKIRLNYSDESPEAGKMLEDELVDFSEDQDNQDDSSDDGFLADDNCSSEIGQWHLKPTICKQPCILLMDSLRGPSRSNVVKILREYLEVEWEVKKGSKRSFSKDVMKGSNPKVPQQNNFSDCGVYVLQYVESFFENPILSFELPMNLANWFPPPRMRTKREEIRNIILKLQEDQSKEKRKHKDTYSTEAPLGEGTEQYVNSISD
UCH37 DUB inh = blocks the human deubiquitinase UCH37; Q9Y5K5; hit rate 0.33% among 330,000; purified proteasome/UCH37, Ub-AMC cleavage fluorescence; inhibition, % (no concentration beside the values);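 active means mean inhibition over replicate wells above about 20%, limit read from the data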;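 further: 0% = compound-free wells with enzyme and 100% = wells lacking proteasome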
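Material: Human UCH37 enzyme supplied as purified proteasome complex | Schedule: 30 min compound-proteasome preincubation then 25 min substrate reaction, room temperature | Detection: AMC fluorescence from Ub-AMC cleavage, excitation 355 nm, emission 460 nm | Benchmarks: Wells without proteasome as full block, compound-free enzyme plus substrate as uninhibited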
SENP8 confirm = human SENP8 inhibition, confirmed; shares compounds with SENP7 inh; Recombinant SENP8, Z-RLRGG-aminoluciferin luminescence, 60 min; AID 488912; inhibition, % at 12.5 µM; hit rate 40% among 6,200;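 active means mean inhibition across replicates above about 50%, limit read from the data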
SENP6 conf = human SENP6 inhibition, confirmed; recombinant SENP6, Z-RLRGG-aminoluciferin luminescence; hit rate 58% among 6,200; inhibition, % at 12.5 µM; shares compounds with SENP7 inh; AID 488915
SENP7 confirm = human SENP7 inhibition, confirmed. shares compounds with SENP7 inh. recombinant SENP7, Z-RLRGG-aminoluciferin luminescence, 40 min. inhibition, % at 12.5 µM. hit rate 69% among 6,200. AID 488917
Casp3 select = caspase-3 inhibition (SENP selectivity assay) | shares compounds with SENP7 inh | purified caspase-3, Z-DEVD-aminoluciferin luminescence, 60 min | inhibition, % at 12.5 µM | hit rate 60% among 6,200 | AID 488918;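 active means mean inhibition above about 50%, limit read from the data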;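 further: plate controls were enzyme with DMSO for no effect and wells without caspase-3 for full effect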
Target sequence (P42574 28-227 limits assumed): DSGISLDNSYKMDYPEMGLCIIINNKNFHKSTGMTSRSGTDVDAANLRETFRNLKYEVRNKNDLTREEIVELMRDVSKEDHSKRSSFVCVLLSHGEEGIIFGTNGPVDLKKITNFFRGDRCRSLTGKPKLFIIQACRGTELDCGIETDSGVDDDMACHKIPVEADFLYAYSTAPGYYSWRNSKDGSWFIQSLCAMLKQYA
SENP luc ctr = counter-screen for SENP inhibitors: luminescence interference | shares compounds with SENP7 inh | Pre-incubated SENP8/Z-RLRGG-aminoluciferin, luciferase luminescence interference | inhibition, % at 12.5 µM | hit rate 39% among 6,200;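 active means mean inhibition above about 50% when retested at one dose, limit read from the data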;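 further: plate controls were DMSO wells with completed reaction for no effect and substrate without enzyme for full effect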
* hit, by the source's call; i = inactive; / = not tested or not shown.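 How the source made its calls, unless noted: active means mean inhibition above about 50% in the one-dose retest (limit read from the data); inactive means the rest.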

SMILES	SENP1 FRET inh	SENP8 block-1	SENP8 block-2	SENP7 inh	SENP6 inh	UCH37 DUB inh	SENP8 confirm	SENP6 conf	SENP7 confirm	Casp3 select	SENP luc ctr
Cc1cccc(NC(=O)[C@@H](NC(=O)N2C[C@H]3C[C@@H](C2)c2cccc(=O)n2C3)C(C)C)c1	1	30	-10	-8	-24	0	/	/	/	/	/
COCCCn1c(N)c(C(=O)NCCC(C)C)c2nc3ccccc3nc21	-24	-288	77*	63*	81*	i	-6	13	-1	4	-6
O=C(Nc1ccccc1)c1c(O)[nH]c(=S)[nH]c1=O	2	-3	52*	61*	63*	7	62*	54*	88*	82*	60*
CCOC(=O)c1c(N)n(Cc2ccco2)c2nc3ccccc3nc12	-25	-316	7	-2	14	i	/	/	/	/	/
CCN(CC)C(=O)c1ccc(NC(=O)c2cccc(F)c2)cc1	2	12	35	65*	62*	2	57*	54*	83*	82*	53*
O=c1[nH]c(=S)[nH]c(O)c1N=Nc1ccc(SC(F)F)cc1	14	25	91*	83*	100*	9	81*	95*	89*	95*	62*
COc1cc(C=Nn2cnnc2)ccc1OC(=O)N(C)C	/	/	/	/	/	-2	/	/	/	/	/
CN(C)C(=O)Oc1ccc(-c2cn3cc(Cl)ccc3n2)cc1	2	-190	91*	94*	-1	-20	-24	93*	102*	97*	44
Cc1ccc(/C=C2\C(=O)NC(=S)N(c3ccc(F)cc3)C2=O)o1	-12	-2	-4	4	15	2	/	/	/	/	/
NC(=N[N+](=O)[O-])N1CCN(C(=O)c2ccccn2)CC1	/	/	/	/	/	1	/	/	/	/	/
O=C(c1cc2c(s1)-c1ccccc1OC2)N1CCC2(CC1)OCCO2	2	-277	70*	84*	84*	i	75*	75*	94*	84*	80*
CCCCn1c(NS(=O)(=O)c2ccc(C)cc2)c(C(=O)OCC)c2nc3ccccc3nc21	-25	-288	62*	8	93*	/	20	32	4	-5	-15
Cc1cccc(N2C(=O)CN(Cc3ccccc3)C2=S)c1	1	10	0	-5	-7	2	/	/	/	/	/
CCCCCn1c(N)c(C(=O)NCCN2CCOCC2)c2nc3ccccc3nc21	-19	-490	9	3	11	-428	/	/	/	/	/
O=C(Nc1ccc(Cl)cc1)Nc1nccs1	2	16	25	52*	68*	2	50*	50*	77*	39	37
CCCCn1c(NC(=O)c2ccco2)c(C(=O)OCC)c2nc3ccccc3nc21	-21	-271	62*	-12	84*	-141	75*	89*	71*	5	-9
Cc1ccc2c(c1N)C(=O)c1ccccc1C2=O	53*	29	63*	62*	65*	/	19	22	50*	25	18
COc1cc2c(cc1OC)-c1c3c(cc4c1[C@@H](C2)N(C)CC4)OCO3	-1	i	32	46	78*	-1	10	38	8	4	-3
CC(=O)N1CCN(C(=O)COc2ccc(N(C)S(=O)(=O)c3cccs3)cc2)CC1	-1	10	1	-6	-18	-1	/	/	/	/	/
COc1ccc(-c2nc3ccccc3c(=O)o2)cc1	1	9	19	90*	81*	-16	63*	44	75*	54*	34
Nc1ccccc1C(=O)OCCc1ccccc1	0	-387	73*	75*	76*	-57	69*	75*	92*	60*	67*
Cc1nc(Cl)sc1C(=O)Nc1ccc2ccccc2c1	0	9	20	29	55*	-1	36	32	75*	34	32
CCCCNC(=O)c1c(N)n(Cc2ccc3c(c2)OCO3)c2nc3ccccc3nc12	-26	-270	89*	62*	94*	-35	-7	3	-2	5	3
COc1cccc(N2C(=O)/C(=C/c3ccc(C)o3)C(=O)NC2=S)c1	-12	9	7	1	-6	5	/	/	/	/	/
NC(=N[N+](=O)[O-])N1CCN(C(=O)c2ccc(Cl)cc2)CC1	/	/	/	/	/	2	/	/	/	/	/
SMILES	SENP1 FRET inh	SENP8 block-1	SENP8 block-2	SENP7 inh	SENP6 inh	UCH37 DUB inh	SENP8 confirm	SENP6 conf	SENP7 confirm	Casp3 select	SENP luc ctr
CCCn1c(C)c(C(=O)c2cccc3ccccc23)c2ccccc21	2	12	11	3	-3	2	/	/	/	/	/
CCCCn1c(N)c(C(=O)NCc2cccs2)c2nc3ccccc3nc21	-20	-257	93*	38	88*	-355	10	18	17	2	2
CC(C)[C@H]1C(=O)N2CCC[C@H]2[C@]2(O)O[C@](NC(=O)[C@@H]3C=C4c5cccc6[nH]cc(c56)C[C@H]4N(C)C3)(C(C)C)C(=O)N12	-29	-379	43	40	52*	-317	-11	4	-7	-2	-8
O=C(NN=C1CN2CCC1CC2)c1cccc(O)c1	/	/	/	/	/	2	/	/	/	/	/
COc1cc(C(=O)NN=CC23CC[C@@H](O)CC2(O)CC[C@@H]2[C@@H]3CCC3(C)C(C4=CC(=O)OC4)CCC23O)ccc1O (stereo partly drawn)	/	/	/	/	/	3	/	/	/	/	/
CCCCn1c(N)c(C(=O)OCCOC)c2nc3ccccc3nc21	-45	-454	3	4	5	-395	/	/	/	/	/
CC(=O)O[C@@H]1C=C[C@](C)(O)C[C@@H](C)CC=C[C@H]2[C@H](O)C(C)=C(C)[C@H]3[C@H](Cc4ccccc4)NC(=O)[C@@]123	/	/	/	/	/	3	/	/	/	/	/
CN1CCN(c2ccc([N+](=O)[O-])c(NN=C3CN4CCC3CC4)c2)CC1	/	/	/	/	/	8	/	/	/	/	/
O=C(Nc1ccccc1)c1c(O)[nH]c(=O)[nH]c1=O	2	8	-4	6	-11	4	/	/	/	/	/
